The record followed here is ChEMBL document CHEMBL1125042, “Hypolipidemic activity of rifamycin derivatives” (J Med Chem, 1990).

Converted amounts (≈) assume the structure as drawn. Some results are limits rather than exact numbers.

Test [1] concerns Rattus norvegicus. The experiment in a line: Hypolipidemic activity was determined in male rats, and high-density lipoprotein level was determined at 10 mg/kg. It is filed as functional. The essentials: (§1)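 Male Wistar rats (200–230 g), eight per group, were dosed orally in PEG 400 at 8 a.m. for 4 days, plus a second dose at 4 p.m. on day 4. Rats were fasted 16 h and killed 16 h after the last dose. Sera from pairs of rats were pooled. LDL (up to 1.040 g/cm³) was separated by ultracentrifugation and the HDL infranatant taken. Cholesterol was measured enzymatically. Results are % versus vehicle control, mean ± SEM of four pools, Student's t test.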

A short description of test [2]: Inhibitory activity against RNA polymerase was determined. The arrangement: species or system Escherichia coli. The essentials: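 E. coli DNA-dependent RNA polymerase inhibition measured in vitro on ether-extracted, permeabilized E. coli cells.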
Test [3] relates to Rattus norvegicus. The experiment in a line: Tested for hypolipidemic activity in male rats, cholesterol was determined in serum at 10 mg/kg. It is filed as functional. The essentials: (§2)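 Groups of eight male Wistar rats (200–230 g) dosed orally in PEG 400, either daily for 7 days (killed 24 h after the last dose) or for 4 days with a second dose on day 4 (killed 16 h later). Fasted 16 h. Paired sera pooled, lipoproteins separated by ultracentrifugation (1.006 and 1.040 g/cm³), HDL taken as the infranatant. Cholesterol measured enzymatically; % vs vehicle, mean ± SEM of four pools.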

In test [4] the test system is Rattus norvegicus. The experiment in a line: Hypolipidemic activity was determined in male rats, and low-density lipoprotein level was determined at 10 mg/kg. It is filed as functional. The essentials: as §1
The subject of a further test is Staphylococcus aureus. As to the kind of experiment: Antibacterial activity against Staphylococcus aureus 10B. It is filed as functional. The essentials:
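Agar dilution on DST agar with 2-fold drug dilutions. Inoculum of 10⁴ viable S. aureus 10B was taken from liquid-nitrogen stock, thawed 30 min and not subcultured. It was applied by multipoint replicator and incubated overnight at 37 °C. MIC is the lowest concentration inhibiting growth relative to control cultures.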

The subject of test [5] is Rattus norvegicus. The experiment in a line: Hypolipidemic activity was determined in male rats, and low-density lipoprotein level was determined at 20 mg/kg. It is filed as functional. The essentials:
as §1

Test [6] deals with Rattus norvegicus. As to the kind of experiment: Hypolipidemic activity was determined in male rats, and high-density lipoprotein level was determined at 20 mg/kg. It is filed as functional. The essentials: as §1
Test [7] concerns Rattus norvegicus. The experiment in a line: Tested for hypolipidemic activity in male rats, cholesterol was determined in serum at 20 mg/kg. It is filed as functional. The essentials:
as §2

For `CC(=O)OC1C(C)C2/C=C/OC3(C)Oc4c(C)c(O)c5c(O)c(c(N6CCN(Cc7c(C)cc(C)cc7C)CC6)c(O)c5c4C3=O)NC(=O)/C(C)=C\C=C\C(C)C(O)C(C)C(O2)C1C` (stereo not drawn), the Activity in the test with Rattus norvegicus [1] is listed as -4%; with Rattus norvegicus [3] it was 0%; with Rattus norvegicus [4], -9%. Besides, the half-maximal inhibitory concentration (IC50) in test [2] was over 100 µg/mL. For the same molecule, in the test on Staphylococcus aureus, the MIC is over 128 µg/mL.
For `COC1/C=C/OC2(C)Oc3c(C)c(O)c4c(O)c(c(N5CCN(Cc6c(C)cc(C)cc6C)CC5)c(O)c4c3C2=O)NC(=O)/C(C)=C\C=C\C(C)C(O)C(C)C(=O)C(C)C(OC(C)=O)C1C` (stereo not drawn), the Activity is -23% in the test on Rattus norvegicus [1], -18% with Rattus norvegicus [3] and -1% with Rattus norvegicus [4]. In addition, the minimum inhibitory concentration (MIC) against Staphylococcus aureus worked out at 2 µg/mL (≈ 2.19 µM).
With `COC1/C=C/OC2(C)Oc3c(C)c(O)c4c(O)c(c(N5CCN(Cc6c(C)cc(C)cc6C)CC5)c(O)c4c3C2=O)NC(=O)C(C)CCCC(C)C(O)C(C)C(O)C(C)C(OC(C)=O)C1C` (stereo not drawn), the figures for the Activity in the test with Rattus norvegicus [1], in the test on Rattus norvegicus [3] and with Rattus norvegicus [4] were -36%, -40% and -59%, respectively. The 50% inhibitory concentration (IC50) in test [2] worked out at 6.5 µg/mL (≈ 7.08 µM). Inhibition of growth against Staphylococcus aureus (MIC) required 0.2 µg/mL (≈ 0.218 µM).
As for `COC1/C=C/OC2(C)Oc3c(C)c(O)c4c(O)c(c(N5CCN(Cc6c(C)cc(C)cc6C)CC5)c(O)c4c3C2=O)NC(=O)/C(C)=C\C=C\C(C)C(=O)C(C)C(O)C(C)C(OC(C)=O)C1C` (stereo not drawn), the Activity was -15% in the test with Rattus norvegicus [1], -11% in the test with Rattus norvegicus [3] and 1% in the test on Rattus norvegicus [4]. The MIC against Staphylococcus aureus worked out at 64 µg/mL (≈ 70.2 µM).
In the case of `COC1/C=C/OC2(C)Oc3c(C)c(O)c4c(O)c(c(N5CCN(Cc6c(C)cc(C)cc6C)CC5)c(O)c4c3C2=O)NC(=O)/C(C)=C\C=C\C(C)C2OC(C)(C)OC(C2C)C(C)C(OC(C)=O)C1C` (stereo not drawn), the values for the Activity in the test on Rattus norvegicus [1], in the test on Rattus norvegicus [3] and in the test with Rattus norvegicus [4] were -27%, -14% and -6%, respectively. Besides, in the test on Staphylococcus aureus, the minimal inhibitory concentration (MIC) was found to be 8 µg/mL (≈ 8.38 µM).
For the molecule `COC1/C=C/OC2(C)Oc3c(C)c(O)c4c(O)c(c(N5CCN(Cc6c(C)cc(C)cc6C)CC5)c(O)c4c3C2=O)NC(=O)/C(C)=C\C=C\C(C)C(OC(C)=O)C(C)C(OC(C)=O)C(C)C(OC(C)=O)C1C` (stereo not drawn), the results for the Activity with Rattus norvegicus [1], with Rattus norvegicus [3] and with Rattus norvegicus [4] were -24%, -24% and -19%, respectively. This molecule returned an MIC against Staphylococcus aureus of 4 µg/mL (≈ 4.01 µM).
In the case of `COC1/C=C/OC2(C)Oc3c(C)c(O)c4c(O)c(c(N5CCC(Cc6ccccc6)CC5)c(O)c4c3C2=O)NC(=O)/C(C)=C\C=C\C(C)C(O)C(C)C(O)C(C)C(OC(C)=O)C1C` (stereo not drawn), the Activity with Rattus norvegicus [5] was -66%; with Rattus norvegicus [6], -51%; in the test with Rattus norvegicus [7], -53%. For the same molecule, in the test on Staphylococcus aureus, 0.04 µg/mL (≈ 0.0459 µM) was the least that counted as inhibitory (MIC).
For the molecule `CCCCCCCCCCCCN1CCN(c2c3c(O)c4c(O)c(C)c5c(c4c2O)C(=O)C(C)(O/C=C/C(OC)C(C)C(OC(C)=O)C(C)C(O)C(C)C(O)C(C)/C=C/C=C(/C)C(=O)N3)O5)CC1` (stereo not drawn), the results for the Activity in the test on Rattus norvegicus [5], with Rattus norvegicus [6] and in the test on Rattus norvegicus [7] were -68%, -53% and -56%, respectively. This molecule also gave a minimum inhibitory concentration (MIC) against Staphylococcus aureus of 0.15 µg/mL (≈ 0.158 µM).
On the same counts, the results for `COC1/C=C/OC2(C)Oc3c(C)c(O)c4c(O)c(c(N5CCC(CC6CCCCC6)CC5)c(O)c4c3C2=O)NC(=O)/C(C)=C\C=C\C(C)C(O)C(C)C(O)C(C)C(OC(C)=O)C1C` (stereo not drawn) are -31%, -67%, -62% and 1 µg/mL (≈ 1.14 µM).
In the same order, the values of `CCOC(=O)C1CCN(c2c3c(O)c4c(O)c(C)c5c(c4c2O)C(=O)C(C)(O/C=C/C(OC)C(C)C(OC(C)=O)C(C)C(O)C(C)C(O)C(C)/C=C/C=C(/C)C(=O)N3)O5)CC1` (stereo not drawn) are 5%, -16%, -16% and under 0.1 µg/mL.
In the same order, the values of `COC1/C=C/OC2(C)Oc3c(C)c(O)c4c(O)c(c(N5CCC(C6CCCC6)CC5)c(O)c4c3C2=O)NC(=O)/C(C)=C\C=C\C(C)C(O)C(C)C(O)C(C)C(OC(C)=O)C1C` (stereo not drawn) are -41%, -40%, -42% and under 0.1 µg/mL.
Turning to `COC1/C=C/OC2(C)Oc3c(C)c(O)c4c(O)c(c(N5CCC(=O)CC5)c(O)c4c3C2=O)NC(=O)/C(C)=C\C=C\C(C)C(O)C(C)C(O)C(C)C(OC(C)=O)C1C` (stereo not drawn), the Activity was 53% in the test on Rattus norvegicus [5], -9% in the test with Rattus norvegicus [6] and 1% with Rattus norvegicus [7]. This molecule also yielded a minimal inhibitory concentration (MIC) in the test on Staphylococcus aureus of under 0.1 µg/mL.
`COC1/C=C/OC2(C)Oc3c(C)c(O)c4c(O)c(c(N5CCN(Cc6ccc(C(C)(C)C)cc6)CC5)c(O)c4c3C2=O)NC(=O)/C(C)=C\C=C\C(C)C(O)C(C)C(O)C(C)C(OC(C)=O)C1C` (stereo not drawn): the Activity in the test on Rattus norvegicus [5] was -70%; in the test on Rattus norvegicus [6], -71%; in the test with Rattus norvegicus [7], -70%. This molecule also gave a minimum inhibitory concentration (MIC) against Staphylococcus aureus of 0.5 µg/mL (≈ 0.539 µM).
On to `COC1/C=C/OC2(C)Oc3c(C)c(O)c4c(O)c(c(N5CCC(C)CC5)c(O)c4c3C2=O)NC(=O)/C(C)=C\C=C\C(C)C(O)C(C)C(O)C(C)C(OC(C)=O)C1C` (stereo not drawn), for which the Activity is 23% in the test on Rattus norvegicus [5], -30% in the test with Rattus norvegicus [6] and -23% in the test with Rattus norvegicus [7]. Also, the MIC against Staphylococcus aureus is under 0.1 µg/mL.
For `COC1CCOC2(C)Oc3c(C)c(O)c4c(O)c(c(N5CCN(Cc6c(C)cc(C)cc6C)CC5)c(O)c4c3C2=O)NC(=O)C(C)CCCC(C)C(O)C(C)C(O)C(C)C(OC(C)=O)C1C` (stereo not drawn), the Activity with Rattus norvegicus [1] was -27%; in the test on Rattus norvegicus [3], -30%; in the test on Rattus norvegicus [4] it was -32%. In addition, the IC50 in test [2] was determined as 8 µg/mL (≈ 8.69 µM). For the same molecule, in the test on Staphylococcus aureus, the MIC came out at 2 µg/mL (≈ 2.17 µM).

What is called IC50 is the point on the concentration scale where inhibition reaches its midpoint. In general, MIC refers to the least concentration at which growth counts as inhibited. Lower therefore signals greater potency.
